Test results reported in ChEMBL document CHEMBL3352152, “Indolylmethylene benzo[h]thiazolo[2,3-b]quinazolinones: synthesis, characterization and evaluation of anticancer and antimicrobial activities” (Bioorg Med Chem Lett, 2014).

Tests used:
Pseudomonas aeruginosa = test: Antibacterial activity against Pseudomonas aeruginosa MTCC 4673 at 150 ug/ml after 24 hrs by agar well diffusion assay; type: functional; conditions: MTCC 4673, 24 h, read-out: IZ
How it was run: (§1)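 Agar well diffusion screen against the two Gram-positive strains (S. aureus, S. pyogenes) and the two Gram-negative strains (P. aeruginosa, K. pneumoniae). Streptomycin was the reference drug. Activity was read as zone of inhibition (mm).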

Nakaseomyces glabratus = test: Antifungal activity against Candida glabrata MTCC3019 at 150 ug/ml after 48 hrs by agar well diffusion method; type: functional; conditions: MTCC3019, 48 h, read-out: IZ
How it was run: (§2)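 Antifungal screen by agar well diffusion against C. albicans, C. glabrata, A. niger and A. parasiticus. Clotrimazole was the standard drug. Activity was recorded as zone of inhibition (ZOI, mm).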

HepG2 = test: Anticancer activity against human HepG2 cells assessed as cell viability after 48 hrs by MTT microcultured tetrazolium assay; type: functional, cell-based; conditions: HepG2, 48 h
How it was run: (§3)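 MTT-microcultured tetrazolium viability read-out in MCF-7 and HepG2 cells exposed to test samples. Surviving fraction was plotted against drug concentration to give survival curves, and IC50 was taken from these curves.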

Candida albicans = test: Antifungal activity against Candida albicans MTCC 183 at 150 ug/ml after 48 hrs by agar well diffusion method; type: functional; conditions: MTCC 183, 48 h, read-out: IZ; how it was run: as §2
Klebsiella pneumoniae = test: Antibacterial activity against Klebsiella pneumoniae MTCC 109 at 150 ug/ml after 24 hrs by agar well diffusion assay; type: functional; conditions: MTCC 109, 24 h, read-out: IZ; how it was run: as §1
Aspergillus parasiticus = test: Antifungal activity against Aspergillus parasiticus MTCC 8850 at 150 ug/ml after 48 hrs by agar well diffusion method; type: functional; conditions: MTCC 8850, 48 h, read-out: IZ; how it was run: as §2
MCF7 = test: Anticancer activity against human MCF7 cells assessed as cell viability after 48 hrs by MTT microcultured tetrazolium assay; type: functional, cell-based; conditions: MCF7, 48 h; how it was run: as §3
Streptococcus pyogenes = test: Antibacterial activity against Streptococcus pyogenes MTCC 1926 at 150 ug/ml after 24 hrs by agar well diffusion assay; type: functional; conditions: MTCC 1926, 24 h, read-out: IZ; how it was run: as §1
Aspergillus niger = test: Antifungal activity against Aspergillus niger MTCC 282 at 150 ug/ml after 48 hrs by agar well diffusion method; type: functional; conditions: MTCC 282, 48 h, read-out: IZ; how it was run: as §2
Staphylococcus aureus = test: Antibacterial activity against Staphylococcus aureus MTCC 96 at 150 ug/ml after 24 hrs by agar well diffusion assay; type: functional; conditions: MTCC 96, 24 h, read-out: IZ; how it was run: as §1

O=c1/c(=C/c2c[nH]c3ccccc23)sc2n1C(c1ccc(Cl)cc1)C1=C(N=2)c2ccccc2CC1 (stereo unspecified)
zone of inhibition at 150 µg/mL (Pseudomonas aeruginosa): 18 mm | zone of inhibition at 150 µg/mL (Nakaseomyces glabratus): 12 mm | IC50 (HepG2): 16.3 µM | zone of inhibition at 150 µg/mL (Candida albicans): 8 mm | zone of inhibition at 150 µg/mL (Klebsiella pneumoniae): 8 mm | zone of inhibition at 150 µg/mL (Aspergillus parasiticus): 12 mm | IC50 (MCF7): 42.8 µM | zone of inhibition at 150 µg/mL (Streptococcus pyogenes): 8 mm | zone of inhibition at 150 µg/mL (Aspergillus niger): 12 mm | zone of inhibition at 150 µg/mL (Staphylococcus aureus): 12 mm

COc1ccc2c(c1)CCC1=C2N=c2s/c(=C\c3c[nH]c4ccccc34)c(=O)n2C1c1cccc([N+](=O)[O-])c1 (stereo unspecified)
zone of inhibition at 150 µg/mL (Pseudomonas aeruginosa): 8 mm | zone of inhibition at 150 µg/mL (Nakaseomyces glabratus): 8 mm | IC50 (HepG2): 70.3 µM | zone of inhibition at 150 µg/mL (Candida albicans): 8 mm | zone of inhibition at 150 µg/mL (Klebsiella pneumoniae): 8 mm | zone of inhibition at 150 µg/mL (Aspergillus parasiticus): 8 mm | IC50 (MCF7): > 200 µM | zone of inhibition at 150 µg/mL (Streptococcus pyogenes): 8 mm | zone of inhibition at 150 µg/mL (Aspergillus niger): 12 mm | zone of inhibition at 150 µg/mL (Staphylococcus aureus): 8 mm

COc1cccc2c1C(=O)c1c(O)c3c(c(O)c1C2=O)C[C@@](O)(C(=O)CO)C[C@@H]3O[C@H]1C[C@H](N)[C@H](O)[C@H](C)O1 [DOXORUBICIN]
IC50 (HepG2): 1.1 µM

COc1ccc2c(c1)CCC1=C2N=c2s/c(=C\c3c[nH]c4ccc(Br)cc34)c(=O)n2C1c1cccc([N+](=O)[O-])c1 (stereo unspecified)
zone of inhibition at 150 µg/mL (Pseudomonas aeruginosa): 8 mm | zone of inhibition at 150 µg/mL (Nakaseomyces glabratus): 8 mm | IC50 (HepG2): > 200 µM | zone of inhibition at 150 µg/mL (Candida albicans): 8 mm | zone of inhibition at 150 µg/mL (Klebsiella pneumoniae): 17 mm | zone of inhibition at 150 µg/mL (Aspergillus parasiticus): 10 mm | IC50 (MCF7): > 200 µM | zone of inhibition at 150 µg/mL (Streptococcus pyogenes): 16 mm | zone of inhibition at 150 µg/mL (Aspergillus niger): 10 mm | zone of inhibition at 150 µg/mL (Staphylococcus aureus): 19 mm

COc1ccc2c(c1)CCC1=C2N=c2s/c(=C\c3c(C)[nH]c4ccccc34)c(=O)n2C1c1cccc([N+](=O)[O-])c1 (stereo unspecified)
zone of inhibition at 150 µg/mL (Pseudomonas aeruginosa): 13 mm | zone of inhibition at 150 µg/mL (Nakaseomyces glabratus): 14 mm | IC50 (HepG2): 94.5 µM | zone of inhibition at 150 µg/mL (Candida albicans): 17 mm | zone of inhibition at 150 µg/mL (Klebsiella pneumoniae): 14 mm | zone of inhibition at 150 µg/mL (Aspergillus parasiticus): 18 mm | IC50 (MCF7): > 200 µM | zone of inhibition at 150 µg/mL (Streptococcus pyogenes): 15 mm | zone of inhibition at 150 µg/mL (Aspergillus niger): 20 mm | zone of inhibition at 150 µg/mL (Staphylococcus aureus): 16 mm

COc1ccc(C2C3=C(N=c4s/c(=C\c5c(C)[nH]c6ccccc56)c(=O)n42)c2ccc(OC)cc2CC3)cc1 (stereo unspecified)
zone of inhibition at 150 µg/mL (Pseudomonas aeruginosa): 8 mm | zone of inhibition at 150 µg/mL (Nakaseomyces glabratus): 8 mm | IC50 (HepG2): > 200 µM | zone of inhibition at 150 µg/mL (Candida albicans): 8 mm | zone of inhibition at 150 µg/mL (Klebsiella pneumoniae): 8 mm | zone of inhibition at 150 µg/mL (Aspergillus parasiticus): 10 mm | IC50 (MCF7): 112 µM | zone of inhibition at 150 µg/mL (Streptococcus pyogenes): 8 mm | zone of inhibition at 150 µg/mL (Aspergillus niger): 8 mm | zone of inhibition at 150 µg/mL (Staphylococcus aureus): 8 mm

COc1ccc(C2C3=C(N=c4s/c(=C\c5c[nH]c6ccc(OC)cc56)c(=O)n42)c2ccc(OC)cc2CC3)cc1 (stereo unspecified)
zone of inhibition at 150 µg/mL (Pseudomonas aeruginosa): 8 mm | zone of inhibition at 150 µg/mL (Nakaseomyces glabratus): 8 mm | IC50 (HepG2): 57.5 µM | zone of inhibition at 150 µg/mL (Candida albicans): 8 mm | zone of inhibition at 150 µg/mL (Klebsiella pneumoniae): 8 mm | zone of inhibition at 150 µg/mL (Aspergillus parasiticus): 10 mm | IC50 (MCF7): 30.6 µM | zone of inhibition at 150 µg/mL (Streptococcus pyogenes): 8 mm | zone of inhibition at 150 µg/mL (Aspergillus niger): 14 mm | zone of inhibition at 150 µg/mL (Staphylococcus aureus): 8 mm

COc1ccc2c(c1)CCC1=C2N=c2s/c(=C\c3c(C)[nH]c4ccccc34)c(=O)n2C1c1ccc(Cl)cc1 (stereo unspecified)
zone of inhibition at 150 µg/mL (Pseudomonas aeruginosa): 8 mm | zone of inhibition at 150 µg/mL (Nakaseomyces glabratus): 8 mm | IC50 (HepG2): 38.8 µM | zone of inhibition at 150 µg/mL (Candida albicans): 8 mm | zone of inhibition at 150 µg/mL (Klebsiella pneumoniae): 8 mm | zone of inhibition at 150 µg/mL (Aspergillus parasiticus): 12 mm | IC50 (MCF7): 61.9 µM | zone of inhibition at 150 µg/mL (Streptococcus pyogenes): 8 mm | zone of inhibition at 150 µg/mL (Aspergillus niger): 8 mm | zone of inhibition at 150 µg/mL (Staphylococcus aureus): 8 mm

COc1ccc2c(c1)CCC1=C2N=c2s/c(=C\c3c[nH]c4ccc(Br)cc34)c(=O)n2C1c1ccc(Cl)cc1 (stereo unspecified)
zone of inhibition at 150 µg/mL (Pseudomonas aeruginosa): 8 mm | zone of inhibition at 150 µg/mL (Nakaseomyces glabratus): 10 mm | IC50 (HepG2): 11.6 µM | zone of inhibition at 150 µg/mL (Candida albicans): 8 mm | zone of inhibition at 150 µg/mL (Klebsiella pneumoniae): 8 mm | zone of inhibition at 150 µg/mL (Aspergillus parasiticus): 10 mm | IC50 (MCF7): 2.59 µM | zone of inhibition at 150 µg/mL (Streptococcus pyogenes): 8 mm | zone of inhibition at 150 µg/mL (Aspergillus niger): 10 mm | zone of inhibition at 150 µg/mL (Staphylococcus aureus): 8 mm

COc1ccc2c(c1)CCC1=C2N=c2s/c(=C\c3c[nH]c4ccc(OC)cc34)c(=O)n2C1c1ccc(F)cc1 (stereo unspecified)
zone of inhibition at 150 µg/mL (Pseudomonas aeruginosa): 8 mm | zone of inhibition at 150 µg/mL (Nakaseomyces glabratus): 10 mm | IC50 (HepG2): 86.8 µM | zone of inhibition at 150 µg/mL (Candida albicans): 8 mm | zone of inhibition at 150 µg/mL (Klebsiella pneumoniae): 15 mm | zone of inhibition at 150 µg/mL (Aspergillus parasiticus): 10 mm | IC50 (MCF7): 193 µM | zone of inhibition at 150 µg/mL (Streptococcus pyogenes): 8 mm | zone of inhibition at 150 µg/mL (Aspergillus niger): 10 mm | zone of inhibition at 150 µg/mL (Staphylococcus aureus): 8 mm
